Source: ChEMBL document CHEMBL1156759, “Identification and optimization of inhibitors of Trypanosomal cysteine proteases: cruzain, rhodesain, and TbCatB” (J Med Chem, 2010)
Activity calls are given as the source filed them. No cut-off for these calls is given here.

Columns and labels:
Proteinase K = Proteinase K (Engyodontium album, UniProt P06873); test: Inhibition of human Proteinase K; parameters: species or system Parengyodontium album
How it was run: (§1)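 Profiling panel run externally as 10-dose, 3-fold serial dilutions of compound. Protease activity followed as a time course of fluorescence increase from a fluorescently labeled peptide substrate. The initial linear slope (signal/min) was analysed.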

[1] = Inhibition of recombinant Trypanosoma brucei cathepsin B after 5 mins by spectrofluorimetric analysis
How it was run: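 Recombinant TbCatB at 258 nM in 100 mM sodium acetate pH 5.5, 5 mM DTT, 0.001% Triton X-100, preincubated with compound in DMSO for 5 min at room temperature. Z-Phe-Arg-AMC 10 μM added to start. Rate of fluorescence rise read at ex 355/em 460 nm; DMSO control wells; IC50 from curve fitting.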

[2] = Inhibition of human Proteinase A; how it was run: as §1
[3] = target: Disintegrin and metalloproteinase domain-containing protein 17 (Homo sapiens, UniProt P78536); test: Inhibition of human TACE; how it was run: as §1
Mus musculus = species on record: Mus musculus; test: Toxicity in mouse; format: organism-based; settings: in vivo
Procathepsin L = Procathepsin L (Homo sapiens, UniProt P07711); test: Inhibition of human Cathepsin L; how it was run: as §1
Cathepsin K = target: T1, Cathepsin K (Homo sapiens, UniProt P43235); test: Inhibition of human Cathepsin K/O2; how it was run: as §1
T1 sequence (P43235 whole entry): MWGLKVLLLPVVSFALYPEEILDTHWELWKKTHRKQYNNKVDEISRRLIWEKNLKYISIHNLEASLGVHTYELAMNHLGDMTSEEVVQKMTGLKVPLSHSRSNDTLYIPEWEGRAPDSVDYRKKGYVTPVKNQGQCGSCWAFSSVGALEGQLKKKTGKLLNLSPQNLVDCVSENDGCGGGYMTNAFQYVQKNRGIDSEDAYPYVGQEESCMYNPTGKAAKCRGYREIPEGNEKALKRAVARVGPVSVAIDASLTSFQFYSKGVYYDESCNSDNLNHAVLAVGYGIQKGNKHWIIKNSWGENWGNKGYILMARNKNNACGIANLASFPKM

Cathepsin B = Cathepsin B (Homo sapiens, UniProt P07858); test: Inhibition of human Cathepsin B; how it was run: as §1
Rattus norvegicus = species on record: Rattus norvegicus; test: Toxicity in rat; format: organism-based; settings: in vivo
[4] = Inhibition of recombinant Trypanosoma brucei rhodesain after 5 mins by spectrofluorimetric analysis
How it was run: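 Recombinant rhodesain, 4 nM, preincubated 5 min at room temperature with compound (DMSO) in 100 mM sodium acetate pH 5.5, 5 mM DTT, 0.001% Triton X-100. Reaction started with 10 μM Z-Phe-Arg-AMC; rate of AMC fluorescence increase read at ex 355/em 460 nm. IC50 from curve fitting; DMSO-only wells as positive control.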

Caspase-4 = Caspase-4 (Homo sapiens, UniProt P49662); test: Inhibition of human Caspase 4; how it was run: as §1
Cathepsin L2 = target: T2, Cathepsin L2 (Homo sapiens, UniProt O60911); test: Inhibition of human Cathepsin V; how it was run: as §1
T2 sequence (O60911 whole entry): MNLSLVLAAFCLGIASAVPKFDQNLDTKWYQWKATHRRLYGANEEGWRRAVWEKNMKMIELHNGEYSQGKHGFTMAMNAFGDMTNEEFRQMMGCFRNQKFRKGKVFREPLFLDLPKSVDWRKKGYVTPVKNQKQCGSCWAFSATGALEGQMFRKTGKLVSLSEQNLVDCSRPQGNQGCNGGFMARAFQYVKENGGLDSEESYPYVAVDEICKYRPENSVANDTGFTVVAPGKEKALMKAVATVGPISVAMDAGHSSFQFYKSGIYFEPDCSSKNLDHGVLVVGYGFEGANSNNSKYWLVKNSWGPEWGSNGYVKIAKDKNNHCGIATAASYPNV

Cruzipain [5] = target: T3, Cruzipain (Trypanosoma cruzi, UniProt P25779); test: Inhibition of Trypanosoma cruzi cruzain after 15 mins; settings: read-out: IC50
How it was run: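 Cruzain at 1.5 nM final in 100 mM acetate pH 5.5, 5 mM DTT, 0.01% Triton X-100; compounds as serial 2-fold dilutions pin-transferred in DMSO. 15 min room-temperature preincubation, then Z-FR-AMC 2 μM final. Kinetic fluorescence read at ex 340/em 450 nm. Percent inhibition from the first 60 s signal change versus no-enzyme and uninhibited controls (48 wells each).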

Pro-cathepsin H = target: T4, Pro-cathepsin H (Homo sapiens, UniProt P09668); test: Inhibition of human Cathepsin H; how it was run: as §1
T4 sequence (P09668 whole entry): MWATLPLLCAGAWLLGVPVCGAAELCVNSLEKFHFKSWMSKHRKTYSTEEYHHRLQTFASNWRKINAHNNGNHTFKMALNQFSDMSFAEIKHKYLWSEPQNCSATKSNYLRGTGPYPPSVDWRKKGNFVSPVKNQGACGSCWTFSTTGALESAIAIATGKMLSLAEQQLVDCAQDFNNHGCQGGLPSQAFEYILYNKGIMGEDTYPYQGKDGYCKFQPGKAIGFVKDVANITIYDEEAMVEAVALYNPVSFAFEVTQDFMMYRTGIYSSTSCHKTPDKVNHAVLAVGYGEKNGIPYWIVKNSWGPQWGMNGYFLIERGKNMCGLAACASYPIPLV

Dipeptidyl peptidase 1 = Dipeptidyl peptidase 1 (Homo sapiens, UniProt P53634); test: Inhibition of human Cathepsin C; how it was run: as §1
Cathepsin Z = Cathepsin Z (Homo sapiens, UniProt Q9UBR2); test: Inhibition of human Cathepsin X/Z; how it was run: as §1
Cathepsin S = Cathepsin S (Homo sapiens, UniProt P25774); test: Inhibition of human Cathepsin S; how it was run: as §1
Canis familiaris = species on record: Canis familiaris; test: Toxicity in dog; format: organism-based, Canis lupus familiaris; settings: in vivo
Kallikrein-4 = Kallikrein-4 (Homo sapiens, UniProt Q9Y5K2); test: Inhibition of human Kallikrein 4; how it was run: as §1
[6] = target: Matrix metalloproteinase-14 (Homo sapiens, UniProt P50281); test: Inhibition of human MMP14; how it was run: as §1
Cruzipain [7] = target: T3, Cruzipain; test: Inhibition of recombinant Trypanosoma cruzi cruzain after 5 mins by spectrofluorimetric analysis
How it was run: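 Recombinant cruzain at 4 nM (activated procruzain, anion-exchange purified) in 100 mM sodium acetate pH 5.5, 5 mM DTT, 0.001% Triton X-100. Preincubated 5 min at room temperature with compound in DMSO, then Z-Phe-Arg-AMC 10 μM. Fluorescence rate read at ex 355/em 460 nm; DMSO controls; IC50 by curve fitting.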

Trypanosoma cruzi [8] = test: Antitrypanosomal activity against Trypanosoma cruzi Y trypomastigotes infected in mouse J774 cells at 10 uM after 27 days medium replaced every 48 hrs; format: functional, organism-based
How it was run: (§2)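 Irradiated (1000 rad) J774 macrophages plated overnight, infected 2 h with Y strain trypomastigotes, parasites removed, then cultured in RPMI-1640 with compound (n = 3); untreated infected and 10 μM K777 controls per experiment. Medium replaced every 48 h over 27 days; daily phase-contrast microscopy (400×) for free trypomastigotes and host toxicity; cultures kept 14 further days to confirm cure.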

Beta-secretase 1 = Beta-secretase 1 (Homo sapiens, UniProt P56817); test: Inhibition of human BACE1; how it was run: as §1
Papain = target: T5, Papain (Carica papaya, UniProt P00784); test: Inhibition of papaya papain; how it was run: as §1
T5 sequence (P00784 whole entry): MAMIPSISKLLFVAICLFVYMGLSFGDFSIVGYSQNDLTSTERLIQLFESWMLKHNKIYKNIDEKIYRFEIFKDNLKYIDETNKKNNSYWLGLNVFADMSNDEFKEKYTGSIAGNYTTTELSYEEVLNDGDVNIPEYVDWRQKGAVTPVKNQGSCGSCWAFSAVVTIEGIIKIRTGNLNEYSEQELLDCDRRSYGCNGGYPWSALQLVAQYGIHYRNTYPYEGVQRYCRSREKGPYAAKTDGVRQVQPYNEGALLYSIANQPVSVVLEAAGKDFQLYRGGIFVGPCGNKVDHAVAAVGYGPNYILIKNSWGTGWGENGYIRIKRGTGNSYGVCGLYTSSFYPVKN

Caspase-1 = Caspase-1 (Homo sapiens, UniProt P29466); test: Inhibition of human Caspase 1; how it was run: as §1
[9] = Inhibition of human CCC1s; how it was run: as §1
[10] = Inhibition of human Chymotrypsin; how it was run: as §1
Cathepsin G = Cathepsin G (Homo sapiens, UniProt P08311); test: Inhibition of human Cathepsin G; how it was run: as §1
Neutrophil elastase = Neutrophil elastase (Homo sapiens, UniProt P08246); test: Inhibition of human Elastase; how it was run: as §1
Caspase-6 = Caspase-6 (Homo sapiens, UniProt P55212); test: Inhibition of human Caspase 6; how it was run: as §1
Trypanosoma cruzi [11] = test: Antitrypanosomal activity against Trypanosoma cruzi Y trypomastigotes infected in mouse J774 cells at 1 uM after 27 days medium replaced every 48 hrs; format: functional, organism-based; how it was run: as §2
Caspase-14 = Caspase-14 (Homo sapiens, UniProt P31944); test: Inhibition of human Caspase 14; how it was run: as §1
[12] = target: Tissue-type plasminogen activator (Homo sapiens, UniProt P00750); test: Inhibition of human tPA; how it was run: as §1
J774 [13] = test: Cytotoxicity against mouse J774 cells at 10 uM; format: cell-based; settings: j774, 10 µM
How it was run: (§3)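 Irradiated (1000 rad) J774 macrophages plated overnight and infected 2 h with Y strain T. cruzi trypomastigotes. After parasite removal, cultured in RPMI-1640 with compound (n = 3), medium changed every 48 h, for 27 days. Toxicity to host cells (granulation, detachment, death) scored daily by phase-contrast microscopy at 400×.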

J774 [14] = test: Cytotoxicity against mouse J774 cells at 5 uM; format: cell-based; settings: j774, 5 µM; how it was run: as §3
Caspase-5 = Caspase-5 (Homo sapiens, UniProt P51878); test: Inhibition of human Caspase 5; how it was run: as §1
Trypanosoma cruzi [15] = test: Antitrypanosomal activity against Trypanosoma cruzi Y trypomastigotes infected in mouse J774 cells at 5 uM after 27 days medium replaced every 48 hrs; format: functional, organism-based; how it was run: as §2
Cruzipain [16] = target: T3, Cruzipain; test: Competitive inhibition of recombinant Trypanosoma cruzi cruzain by Lineweaver-Burke plot analysis

Sequence of Cathepsin S (P25774 whole entry): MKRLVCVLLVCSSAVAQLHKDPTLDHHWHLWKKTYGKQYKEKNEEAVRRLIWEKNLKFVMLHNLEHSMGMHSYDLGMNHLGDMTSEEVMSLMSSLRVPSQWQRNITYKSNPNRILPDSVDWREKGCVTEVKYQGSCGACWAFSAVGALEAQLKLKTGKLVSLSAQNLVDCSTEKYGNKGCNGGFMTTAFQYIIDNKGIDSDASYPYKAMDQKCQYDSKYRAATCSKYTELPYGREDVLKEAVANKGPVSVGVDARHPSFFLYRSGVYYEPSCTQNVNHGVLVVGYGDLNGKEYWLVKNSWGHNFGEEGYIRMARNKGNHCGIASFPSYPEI
Sequence of Procathepsin L (P07711 whole entry): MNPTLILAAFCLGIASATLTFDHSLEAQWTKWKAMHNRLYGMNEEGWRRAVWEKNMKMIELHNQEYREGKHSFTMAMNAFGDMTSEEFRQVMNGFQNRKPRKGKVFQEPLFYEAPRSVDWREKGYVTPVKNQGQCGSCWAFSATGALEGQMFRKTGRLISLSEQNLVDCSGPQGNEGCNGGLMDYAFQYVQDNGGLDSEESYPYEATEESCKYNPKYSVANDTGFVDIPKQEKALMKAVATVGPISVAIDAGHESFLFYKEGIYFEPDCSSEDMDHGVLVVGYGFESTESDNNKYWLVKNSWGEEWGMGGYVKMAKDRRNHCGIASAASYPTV
Sequence of Cathepsin Z (Q9UBR2 whole entry): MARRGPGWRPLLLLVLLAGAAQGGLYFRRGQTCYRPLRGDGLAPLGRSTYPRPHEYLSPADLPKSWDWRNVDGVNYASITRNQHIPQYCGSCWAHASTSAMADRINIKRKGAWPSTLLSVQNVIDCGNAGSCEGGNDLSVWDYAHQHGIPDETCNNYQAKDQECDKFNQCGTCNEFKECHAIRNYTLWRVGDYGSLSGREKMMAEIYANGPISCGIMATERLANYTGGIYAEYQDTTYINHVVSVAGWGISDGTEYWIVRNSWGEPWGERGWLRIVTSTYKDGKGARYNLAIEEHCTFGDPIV
T3 sequence (P25779 whole entry): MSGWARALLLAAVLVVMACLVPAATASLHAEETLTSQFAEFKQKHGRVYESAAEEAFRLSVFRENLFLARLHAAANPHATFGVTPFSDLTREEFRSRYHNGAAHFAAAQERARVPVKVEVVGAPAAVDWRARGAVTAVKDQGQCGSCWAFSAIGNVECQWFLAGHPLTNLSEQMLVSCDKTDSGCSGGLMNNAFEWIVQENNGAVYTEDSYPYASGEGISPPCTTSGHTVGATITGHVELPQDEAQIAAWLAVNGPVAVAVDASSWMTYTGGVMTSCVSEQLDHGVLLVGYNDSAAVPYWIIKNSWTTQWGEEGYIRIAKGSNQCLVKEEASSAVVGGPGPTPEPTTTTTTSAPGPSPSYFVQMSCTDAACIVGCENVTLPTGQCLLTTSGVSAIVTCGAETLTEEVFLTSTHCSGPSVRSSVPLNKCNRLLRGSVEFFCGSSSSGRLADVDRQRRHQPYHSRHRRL
Sequence of Tissue-type plasminogen activator (P00750 whole entry): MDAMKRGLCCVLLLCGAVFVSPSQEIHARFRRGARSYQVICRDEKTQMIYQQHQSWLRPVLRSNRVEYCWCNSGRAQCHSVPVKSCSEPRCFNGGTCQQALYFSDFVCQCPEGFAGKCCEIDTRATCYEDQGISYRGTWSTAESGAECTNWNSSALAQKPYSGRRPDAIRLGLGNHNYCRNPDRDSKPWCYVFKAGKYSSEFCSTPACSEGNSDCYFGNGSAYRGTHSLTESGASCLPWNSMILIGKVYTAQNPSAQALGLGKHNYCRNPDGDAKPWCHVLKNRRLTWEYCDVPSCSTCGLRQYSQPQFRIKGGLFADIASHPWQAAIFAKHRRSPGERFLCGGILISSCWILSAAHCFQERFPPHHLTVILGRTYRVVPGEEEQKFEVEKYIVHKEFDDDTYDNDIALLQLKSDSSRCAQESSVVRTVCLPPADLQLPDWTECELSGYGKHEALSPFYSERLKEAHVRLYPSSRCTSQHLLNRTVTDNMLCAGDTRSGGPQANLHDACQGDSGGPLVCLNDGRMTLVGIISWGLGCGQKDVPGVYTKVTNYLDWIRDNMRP
Sequence of Caspase-6 (P55212 24-179 limits assumed): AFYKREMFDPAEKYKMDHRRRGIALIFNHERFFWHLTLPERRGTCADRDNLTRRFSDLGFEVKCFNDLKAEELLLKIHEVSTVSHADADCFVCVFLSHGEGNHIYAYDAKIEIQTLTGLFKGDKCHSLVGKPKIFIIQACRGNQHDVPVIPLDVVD
Sequence of Caspase-6 (P55212 194-293 limits assumed): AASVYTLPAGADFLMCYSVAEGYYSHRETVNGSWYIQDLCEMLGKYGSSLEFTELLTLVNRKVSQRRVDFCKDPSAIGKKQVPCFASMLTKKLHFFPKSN
Sequence of Kallikrein-4 (Q9Y5K2 whole entry): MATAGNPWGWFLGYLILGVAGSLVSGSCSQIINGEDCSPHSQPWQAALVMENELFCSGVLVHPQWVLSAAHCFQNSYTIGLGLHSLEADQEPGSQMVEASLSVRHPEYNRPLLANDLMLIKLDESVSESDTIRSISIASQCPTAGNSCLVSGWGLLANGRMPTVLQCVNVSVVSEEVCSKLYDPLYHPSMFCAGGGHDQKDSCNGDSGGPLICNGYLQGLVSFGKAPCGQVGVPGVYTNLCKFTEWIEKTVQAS
Sequence of Caspase-14 (P31944 6-146 limits assumed): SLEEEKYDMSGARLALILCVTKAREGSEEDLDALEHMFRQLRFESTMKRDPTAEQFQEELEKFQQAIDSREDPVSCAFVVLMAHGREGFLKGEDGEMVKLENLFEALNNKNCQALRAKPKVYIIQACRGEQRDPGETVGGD
Sequence of Caspase-14 (P31944 153-242 limits assumed): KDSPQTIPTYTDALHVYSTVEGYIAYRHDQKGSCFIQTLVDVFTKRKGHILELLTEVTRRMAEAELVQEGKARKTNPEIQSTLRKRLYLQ
Sequence of Dipeptidyl peptidase 1 (P53634 25-134 limits assumed): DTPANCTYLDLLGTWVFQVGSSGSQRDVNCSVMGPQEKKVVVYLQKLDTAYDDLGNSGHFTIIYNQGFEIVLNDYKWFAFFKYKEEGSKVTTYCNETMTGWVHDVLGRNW
Sequence of Dipeptidyl peptidase 1 (P53634 231-394 limits assumed): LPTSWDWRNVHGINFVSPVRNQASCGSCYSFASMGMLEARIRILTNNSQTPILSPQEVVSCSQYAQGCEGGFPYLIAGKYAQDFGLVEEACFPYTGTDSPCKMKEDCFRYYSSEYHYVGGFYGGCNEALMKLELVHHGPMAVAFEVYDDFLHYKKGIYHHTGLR
Sequence of Dipeptidyl peptidase 1 (P53634 395-463 limits assumed): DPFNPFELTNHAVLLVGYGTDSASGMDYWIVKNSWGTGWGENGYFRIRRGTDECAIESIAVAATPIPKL
Sequence of Caspase-4 (P49662 81-270 limits assumed): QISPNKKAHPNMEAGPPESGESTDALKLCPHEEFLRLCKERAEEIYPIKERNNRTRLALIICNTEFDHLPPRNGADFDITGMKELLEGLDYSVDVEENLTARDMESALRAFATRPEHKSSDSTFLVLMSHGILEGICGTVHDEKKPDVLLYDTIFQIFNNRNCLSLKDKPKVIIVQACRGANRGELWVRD
Sequence of Caspase-4 (P49662 290-377 limits assumed): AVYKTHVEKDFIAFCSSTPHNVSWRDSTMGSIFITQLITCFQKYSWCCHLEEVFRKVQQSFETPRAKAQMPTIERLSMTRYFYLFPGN
Sequence of Disintegrin and metalloproteinase domain-containing protein 17 (P78536 whole entry, the tested form may be a part): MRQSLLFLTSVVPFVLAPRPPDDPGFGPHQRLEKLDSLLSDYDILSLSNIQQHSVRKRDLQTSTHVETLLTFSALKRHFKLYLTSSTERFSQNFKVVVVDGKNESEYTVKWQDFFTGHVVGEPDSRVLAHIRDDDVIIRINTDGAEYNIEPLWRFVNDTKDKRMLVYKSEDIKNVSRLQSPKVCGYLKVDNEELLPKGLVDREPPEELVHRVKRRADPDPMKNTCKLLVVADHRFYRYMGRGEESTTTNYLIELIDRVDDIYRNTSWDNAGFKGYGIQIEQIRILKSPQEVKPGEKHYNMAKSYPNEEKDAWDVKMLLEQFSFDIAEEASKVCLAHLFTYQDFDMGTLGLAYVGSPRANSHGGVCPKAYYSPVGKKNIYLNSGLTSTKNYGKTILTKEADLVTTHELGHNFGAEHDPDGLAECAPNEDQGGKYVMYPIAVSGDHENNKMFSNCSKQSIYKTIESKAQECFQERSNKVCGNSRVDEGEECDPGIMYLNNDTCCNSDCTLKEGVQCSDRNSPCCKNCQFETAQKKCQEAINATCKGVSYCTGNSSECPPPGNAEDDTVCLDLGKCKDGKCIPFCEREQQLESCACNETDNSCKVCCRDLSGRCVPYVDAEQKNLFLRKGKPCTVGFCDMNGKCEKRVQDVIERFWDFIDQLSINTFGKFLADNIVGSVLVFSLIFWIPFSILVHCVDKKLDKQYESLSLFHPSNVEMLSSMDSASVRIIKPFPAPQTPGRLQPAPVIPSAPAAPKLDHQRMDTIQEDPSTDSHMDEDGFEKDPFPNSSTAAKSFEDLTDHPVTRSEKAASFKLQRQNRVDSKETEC
Sequence of Proteinase K (P06873 whole entry): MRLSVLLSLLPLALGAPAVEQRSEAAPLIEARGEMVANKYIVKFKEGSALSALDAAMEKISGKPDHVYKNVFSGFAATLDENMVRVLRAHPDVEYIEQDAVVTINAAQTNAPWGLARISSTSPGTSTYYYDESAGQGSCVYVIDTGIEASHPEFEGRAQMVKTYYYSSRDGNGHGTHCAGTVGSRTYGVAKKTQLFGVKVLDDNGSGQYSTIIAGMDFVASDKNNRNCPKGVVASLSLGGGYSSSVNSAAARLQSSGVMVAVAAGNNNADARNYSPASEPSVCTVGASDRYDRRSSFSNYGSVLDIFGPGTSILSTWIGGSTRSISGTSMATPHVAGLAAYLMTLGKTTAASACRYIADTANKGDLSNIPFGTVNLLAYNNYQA

Compound | IC50 [1] [nM] | Activity (Mus musculus) | IC50 (Procathepsin L) [nM] | IC50 (Cathepsin K) [nM] | Activity (Rattus norvegicus) | IC50 [4] [nM] | IC50 (Cathepsin L2) [nM] | IC50 (Cruzipain [5]) [nM] | IC50 (Pro-cathepsin H) [nM] | IC50 (Cathepsin Z) [nM] | IC50 (Cathepsin S) [nM] | Activity (Canis familiaris) | IC50 (Cruzipain [7]) [nM] | IC50 (Papain) [nM] | Activity (Trypanosoma cruzi [11]) | Activity (J774 [13]) | further results
CCn1cnc2c(Nc3cc(F)cc(F)c3)nc(C#N)nc21 | 6000 | Non-toxic | 117 | 23.4 | Non-toxic | < 6 | 240 | 10 | 126 | 933 | 15.8 | Non-toxic | 0.2 | 44.7 | – | – | IC50 (Proteinase K): 74100 nM; pIC50 [2]: 4.19; IC50 [3]: 74100 nM; IC50 (Cathepsin B): 10700 nM; IC50 (Caspase-4): 33100 nM; IC50 (Dipeptidyl peptidase 1): 34.7 nM; IC50 (Kallikrein-4): 14500 nM; IC50 [6]: 72400 nM; Activity (Trypanosoma cruzi [8]): inactive; IC50 (Beta-secretase 1): 63100 nM
CCNc1nc(C#N)nc2c1ncn2-c1cc(F)cc(F)c1 | – | Non-toxic | 562 | 50.1 | Non-toxic | – | 70800 | 251 | 646 | 316 | 105 | Non-toxic | – | 33.1 | – | – | IC50 (Caspase-1): 70800 nM; pIC50 [9]: 4.3; IC50 (Dipeptidyl peptidase 1): 589 nM; IC50 (Kallikrein-4): 178000 nM; IC50 [6]: 135000 nM
N#Cc1nc(Nc2cc(F)cc(F)c2)c2ncn(CC(F)F)c2n1 | – | – | 7940 | – | – | – | – | 13 | – | – | – | – | – | – | – | – | pIC50 [10]: 4.19; IC50 (Cathepsin G): 148000 nM; IC50 (Neutrophil elastase): 85100 nM
N#Cc1nc(Nc2cc(F)cc(F)c2)nc(NC2CCCC2)n1 | 4000 | Non-toxic | 204 | 20.4 | Non-toxic | 5 | 182 | 63 | 16200 | 3160 | 5620 | Non-toxic | 4 | 389 | inactive | Toxic | IC50 (Caspase-6): 3550 nM; IC50 (Cathepsin B): 10000 nM; IC50 (Caspase-14): 9120 nM; IC50 [12]: 1290 nM; IC50 (Caspase-4): 8130 nM; Activity (J774 [14]): Toxic; IC50 (Caspase-5): 13500 nM
N#Cc1nc(Nc2cccc(Cl)c2)nc(NC2CCCC2)n1 | > 100000 | Non-toxic | 309 | 17.4 | Non-toxic | 6 | 832 | 79 | 14500 | 6460 | 6460 | Non-toxic | 2 | 513 | inactive | Toxic | IC50 (Caspase-6): 5130 nM; Activity (Trypanosoma cruzi [15]): inactive; IC50 (Caspase-14): 14100 nM; IC50 [12]: 851 nM
N#Cc1nc(Nc2cccc(Br)c2)nc(NC2CCCC2)n1 | > 100000 | – | – | – | – | 6 | – | 100 | – | – | – | – | 2 | – | inactive | Toxic | Activity (J774 [14]): Toxic
N#Cc1nc(N)nc(N(c2ccccc2)c2ccccc2)n1 | > 1000 | – | – | – | – | > 10000 | – | – | – | – | – | – | 70 | – | – | – | Ki (Cruzipain [16]): 180 nM
